# According to ChEMBL document CHEMBL4689842, “EUbOPEN Chemogenomics Library wave 1” (2021):
# Several values for one entry are separate records, joined by “and”; a condition that tells them apart may be missing. Equal values may be shown once.
# Tested on: HEK-293T
# Test: Multiplex assay against HEK293T;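 as to Population Tubulin-Different-Phenotype (%): share of the cells with healthy nuclei that show this phenotype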
# Format: toxicity, cell-based
# Conditions: human
# Method in brief: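 Cells were classed with CellPathfinder machine-learning gating, first as Hoechst high-intensity objects or normal cells, then (normal cells) as healthy, pyknosed or fragmented nuclei, and finally (pyknosed cells) as mitotic or apoptotic. Staining of live cells at seeding used Hoechst33342, BioTracker Green Microtubule Cytoskeleton Dye, MitoTracker Red and Annexin V Alexa Fluor 680, with imaging on a CQ1 microscope at 37°C and 5% CO2 after compound addition. Tubulin, mitochondrial-mass and membrane-permeability phenotypes are per cents of healthy-nucleus cells.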
# [1] = 12 h, 1 µM, compound concentration 1 uM, replicate 1
# [2] = 12 h, 1 µM, compound concentration 1 uM, replicate 2
# [3] = 24 h, 1 µM, compound concentration 1 uM, replicate 1
# [4] = 24 h, 1 µM, compound concentration 1 uM, replicate 2
# [5] = 12 h, 10 µM, compound concentration 10 uM, replicate 1
# [6] = 12 h, 10 µM, compound concentration 10 uM, replicate 2
# [7] = 24 h, 10 µM, compound concentration 10 uM, replicate 1
# [8] = 24 h, 10 µM, compound concentration 10 uM, replicate 2
structure (smiles),measurement,setting,value
Cn1cc(C2=C(c3cn(C4CCN(Cc5ccccn5)CC4)c4ccccc34)C(=O)NC2=O)c2ccccc21 [ENZASTAURIN],Population Apoptotic (%),[1],23% and 42%
same,Population Fragmented Nuclei (%),[1],18% and 16%
same,Population Healthy Nuclei (%),[1],49% and 29%
same,Population Hoechst High Intensity Objects (%),[1],14% and 15%
same,Population Membrane Permeable-Phenotype (%),[1],13% and 12%
same,Population Mitotic Cells (%),[1],76% and 57%
same,Population Normal (%),[1],85% and 84%
same,Population Pyknosed Nuclei (%),[1],31% and 53%
same,Total Cell Count,[1],539 and 569
same,Population Apoptotic (%),[2],28% and 14%
same,Population Fragmented Nuclei (%),[2],3% and 4%
same,Population Healthy Nuclei (%),[2],77% and 86%
same,Population Hoechst High Intensity Objects (%),[2],6% and 4%
same,Population Membrane Permeable-Phenotype (%),[2],2% and 6%
same,Population Mitochondria Different-Phenotype (%),[2],72% and 25%
same,Population Mitotic Cells (%),[2],71% and 85%
same,Population Normal (%),[2],93% and 95%
same,Population Pyknosed Nuclei (%),[2],19% and 9%
same,Population Tubulin-Different-Phenotype (%),[2],87% and 37%
same,Total Cell Count,[2],1031 and 1115
same,Population Apoptotic (%),[3],49% and 19%
same,Population Fragmented Nuclei (%),[3],19% and 16%
same,Population Healthy Nuclei (%),[3],39% and 65%
same,Population Hoechst High Intensity Objects (%),[3],24% and 11%
same,Population Membrane Permeable-Phenotype (%),[3],11% and 6%
same,Population Mitotic Cells (%),[3],50% and 80%
same,Population Normal (%),[3],75% and 88%
same,Population Pyknosed Nuclei (%),[3],41% and 18%
same,Population Tubulin-Different-Phenotype (%),[3],76% and 32%
same,Total Cell Count,[3],506 and 516
same,Population Fragmented Nuclei (%),[4],4% and 12%
same,Population Healthy Nuclei (%),[4],85% and 83%
same,Population Hoechst High Intensity Objects (%),[4],9% and 5%
same,Population Membrane Permeable-Phenotype (%),[4],3% and 4%
same,Population Mitotic Cells (%),[4],68% and 93%
same,Population Normal (%),[4],90% and 94%
same,Population Tubulin-Different-Phenotype (%),[4],77% and 27%
same,Total Cell Count,[4],1011 and 1578
Cn1cncc1[C@@](O)(COc1ccc(C#N)cc1-c1ccc(OC(F)(F)F)cc1)c1ccc(C#N)cc1 [A-108],Population Apoptotic (%),[5],23% and 20%
same,Population Fragmented Nuclei (%),[5],11% and 16%
same,Population Healthy Nuclei (%),[5],51% and 64%
same,Population Hoechst High Intensity Objects (%),[5],11% and 14%
same,Population Mitochondria Different-Phenotype (%),[5],8% and 4%
same,Population Mitotic Cells (%),[5],76% and 79%
same,Population Normal (%),[5],88% and 85%
same,Population Pyknosed Nuclei (%),[5],36% and 18%
same,Total Cell Count,[5],827 and 582
same,Population Apoptotic (%),[6],12% and 14%
same,Population Fragmented Nuclei (%),[6],3% and 9%
same,Population Healthy Nuclei (%),[6],77% and 85%
same,Population Hoechst High Intensity Objects (%),[6],4% and 2%
same,Population Mitochondria Different-Phenotype (%),[6],19% and 7%
same,Population Mitotic Cells (%),[6],87% and 85%
same,Population Normal (%),[6],95% and 97%
same,Total Cell Count,[6],1209 and 1952
same,Population Apoptotic (%),[7],25% and 12%
same,Population Fragmented Nuclei (%),[7],10% and 12%
same,Population Healthy Nuclei (%),[7],60% and 78%
same,Population Hoechst High Intensity Objects (%),[7],10%
same,Population Mitochondria Different-Phenotype (%),[7],4%
same,Population Mitotic Cells (%),[7],75% and 87%
same,Population Normal (%),[7],89%
same,Total Cell Count,[7],759 and 650
same,Population Apoptotic (%),[8],8% and 5%
same,Population Healthy Nuclei (%),[8],73% and 71%
same,Population Hoechst High Intensity Objects (%),[8],4% and 3%
same,Population Mitochondria Different-Phenotype (%),[8],9% and 2%
same,Population Mitotic Cells (%),[8],91% and 95%
same,Population Normal (%),[8],95% and 96%
same,Population Tubulin-Different-Phenotype (%),[8],97%
same,Total Cell Count,[8],1251 and 3226
CC(C)C(=O)Nc1n[nH]c2cc(-c3cccc(NS(=O)(=O)C4CC4)c3)ccc12,Population Apoptotic (%),[1],21%
same,Population Fragmented Nuclei (%),[1],16% and 10%
same,Population Healthy Nuclei (%),[1],61% and 63%
same,Population Hoechst High Intensity Objects (%),[1],10% and 14%
same,Population Membrane Permeable-Phenotype (%),[1],4%
same,Population Mitochondria Different-Phenotype (%),[1],4% and 6%
same,Population Mitotic Cells (%),[1],78%
same,Population Normal (%),[1],89% and 85%
same,Population Pyknosed Nuclei (%),[1],22% and 25%
same,Population Tubulin-Different-Phenotype (%),[1],1% and 4%
same,Total Cell Count,[1],541 and 686
same,Population Apoptotic (%),[2],12% and 8%
same,Population Fragmented Nuclei (%),[2],4% and 6%
same,Population Healthy Nuclei (%),[2],85% and 89%
same,Population Hoechst High Intensity Objects (%),[2],3% and 1%
same,Population Membrane Permeable-Phenotype (%),[2],1%
same,Population Mitochondria Different-Phenotype (%),[2],13% and 7%
same,Population Mitotic Cells (%),[2],87% and 91%
same,Population Normal (%),[2],96% and 98%
same,Population Pyknosed Nuclei (%),[2],9% and 4%
same,Population Tubulin-Different-Phenotype (%),[2],7%
same,Total Cell Count,[2],1247 and 1614
same,Population Apoptotic (%),[3],14% and 20%
same,Population Fragmented Nuclei (%),[3],11%
same,Population Healthy Nuclei (%),[3],80% and 75%
same,Population Hoechst High Intensity Objects (%),[3],6% and 10%
same,Population Membrane Permeable-Phenotype (%),[3],8% and 6%
same,Population Mitochondria Different-Phenotype (%),[3],3% and 5%
same,Population Mitotic Cells (%),[3],85% and 79%
same,Population Normal (%),[3],93% and 89%
same,Population Pyknosed Nuclei (%),[3],8% and 13%
same,Population Tubulin-Different-Phenotype (%),[3],4% and 8%
same,Total Cell Count,[3],620 and 701
same,Population Apoptotic (%),[4],4% and 12%
same,Population Fragmented Nuclei (%),[4],22% and 8%
same,Population Healthy Nuclei (%),[4],76% and 86%
same,Population Hoechst High Intensity Objects (%),[4],3% and 4%
same,Population Membrane Permeable-Phenotype (%),[4],5% and 2%
same,Population Mitochondria Different-Phenotype (%),[4],1% and 6%
same,Population Mitotic Cells (%),[4],95% and 87%
same,Population Normal (%),[4],96% and 95%
same,Population Tubulin-Different-Phenotype (%),[4],15%
same,Total Cell Count,[4],2835 and 1472
